What follows are compounds tested on Plasmodium falciparum (assay: IC50 ratio against Plasmodium falciparum K1CB1/TM4). Conditions: not given.
Type: functional

| SMILES | Ratio |
| --- | --- |
| Cc1nc(N)nc(N)c1-c1ccccc1 | 4.2 |
| CCc1nc(N)nc(N)c1-c1ccc(-c2ccccc2)cc1 | 0.3 |
| Nc1nc(N)c(-c2cccc(Cl)c2)c(CCCc2ccccc2)n1 | 4.3 |
| Cc1nc(N)nc(N)c1-c1ccc(Cl)cc1 | 120.2 |
| Nc1ncc(-c2cccc(Cl)c2)c(N)n1 | 1.5 |
| CCc1nc(N)nc(N)c1-c1ccc(C)cc1 | 127 |
| Cc1nc(N)nc(N)c1-c1cccc(Cl)c1 | 2 |
| CCc1nc(N)nc(N)c1-c1ccc(Cl)cc1Cl | 2 |

The compounds below were run on Vero (assay: Cytotoxicity by the selective inhibition against African green monkey kidney […] (vero cells).). Conditions: Chlorocebus sabaeus.
Type: functional, cell-based

| SMILES | IC50 |
| --- | --- |
| CCOc1cc(Cc2cnc(N)nc2N)ccc1OCc1ccccc1 | > 250000 nM |
| COc1cc(COc2ccc(Cc3cnc(N)nc3N)cc2)cc(OC)c1OC | > 250000 nM |
| COc1cc(Cc2cnc(N)nc2N)cc(OC)c1OC [TRIMETHOPRIM] | > 50000 nM |
| CCCCOc1cc(Cc2cnc(N)nc2N)ccc1OCc1cc(OC)c(OC)c(OC)c1 | > 50000 nM |

These compounds were tested on KB (assay: Cytotoxicity against human epidermoid carcinoma KB cell.). Conditions: not given.
Type: functional, cell-based

| SMILES | IC50 |
| --- | --- |
| CCc1nc(N)nc(N)c1-c1ccc(Cl)cc1 [PYRIMETHAMINE] | 109000 nM |
| CCOc1cc(Cc2cnc(N)nc2N)ccc1OCc1ccccc1 | 47000 nM |
| COc1cc(COc2ccc(Cc3cnc(N)nc3N)cc2)cc(OC)c1OC | > 250000 nM |
| COc1cc(Cc2cnc(N)nc2N)cc(OC)c1OC [TRIMETHOPRIM] | > 250000 nM |
| CCCCOc1cc(Cc2cnc(N)nc2N)ccc1OCc1cc(OC)c(OC)c(OC)c1 | > 50000 nM |

What follows are compounds tested against Bifunctional dihydrofolate reductase-thymidylate synthase (Plasmodium falciparum K1) (UniProt P13922) (assay: Inhibition of the S108N mutant of dihydrofolate reductase (DHFR) relative to Pyr.). Conditions: not given.
Sequence of Bifunctional dihydrofolate reductase-thymidylate synthase (Plasmodium falciparum K1) (P13922 whole entry, looked up): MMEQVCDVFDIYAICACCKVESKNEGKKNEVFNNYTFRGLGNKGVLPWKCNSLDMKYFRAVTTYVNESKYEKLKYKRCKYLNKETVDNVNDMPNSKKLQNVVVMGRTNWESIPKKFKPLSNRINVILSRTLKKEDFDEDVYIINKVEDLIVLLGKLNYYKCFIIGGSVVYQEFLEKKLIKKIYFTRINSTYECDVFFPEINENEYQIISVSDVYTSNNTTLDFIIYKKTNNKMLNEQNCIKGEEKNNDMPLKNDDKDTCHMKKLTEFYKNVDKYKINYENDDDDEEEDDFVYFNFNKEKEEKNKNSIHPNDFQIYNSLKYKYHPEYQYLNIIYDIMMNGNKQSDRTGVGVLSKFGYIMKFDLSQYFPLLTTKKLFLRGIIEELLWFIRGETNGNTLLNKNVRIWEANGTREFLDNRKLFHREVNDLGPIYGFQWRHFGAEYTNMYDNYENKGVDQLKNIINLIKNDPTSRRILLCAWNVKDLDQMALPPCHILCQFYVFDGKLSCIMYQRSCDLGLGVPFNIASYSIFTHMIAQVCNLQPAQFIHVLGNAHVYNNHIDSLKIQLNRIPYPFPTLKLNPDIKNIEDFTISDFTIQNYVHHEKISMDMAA
In short: (§1)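 Assayed at 25 °C in 50 mM TES pH 7.0, 75 mM β-mercaptoethanol, 1 mg/mL BSA, with 100 µM H2folate and 100 µM NADPH. A340 was followed. Ki was derived from IC50 = Ki(1+[S]/Km), assuming competitive inhibition.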

| SMILES | Relative activity |
| --- | --- |
| CCc1nc(N)nc(N)c1-c1ccc(-c2ccccc2)cc1 | 14.7 |
| CCc1nc(N)nc(N)c1-c1ccc(C)cc1 | 0.4 |

These compounds were tested on Plasmodium falciparum (assay: Relative antiplasmodial activity (IC50) compared to Pyr against Plasmodium falciparum K1CB1 DHFR double-mutant (C59R/S108N)). Conditions: not given.
Type: functional

| SMILES | Relative activity |
| --- | --- |
| CCc1nc(N)nc(N)c1-c1ccc(-c2ccccc2)cc1 | 0.1 |
| CCc1nc(N)nc(N)c1-c1ccc(C)cc1 | 0.4 |

The compounds below were run on Bifunctional dihydrofolate reductase-thymidylate synthase (Plasmodium falciparum K1), P13922 [UNDEFINED MUTATION] (assay: Ratio of Inhibition of the S108N mutant of dihydrofolate reductase (DHFR) to inhibition of wild type dihydrofolate reductase.). Conditions: not given.
Sequence of Bifunctional dihydrofolate reductase-thymidylate synthase (Plasmodium falciparum K1), P13922 [UNDEFINED MUTATION] (P13922 whole entry, looked up, stated change not applied): as the sequence (P13922 whole entry, looked up) above

| SMILES | Ratio |
| --- | --- |
| Cc1nc(N)nc(N)c1-c1ccccc1 | 2.3 |
| CCc1nc(N)nc(N)c1-c1ccc(-c2ccccc2)cc1 | 2.2 |
| Nc1nc(N)c(-c2cccc(Cl)c2)c(CCCc2ccccc2)n1 | 2.5 |
| Cc1nc(N)nc(N)c1-c1ccc(Cl)cc1 | 51.8 |
| Nc1ncc(-c2cccc(Cl)c2)c(N)n1 | 4.2 |
| CCc1nc(N)nc(N)c1-c1ccc(C)cc1 | 26.5 |
| Cc1nc(N)nc(N)c1-c1cccc(Cl)c1 | 1.7 |
| CCc1nc(N)nc(N)c1-c1ccc(Cl)cc1Cl | 93.1 |

The compounds below were run on BC (assay: Cytotoxicity against human breast cancer cells.). Conditions: not given.
Type: functional, cell-based

| SMILES | IC50 |
| --- | --- |
| CCc1nc(N)nc(N)c1-c1ccc(Cl)cc1 [PYRIMETHAMINE] | > 250000 nM |
| CCOc1cc(Cc2cnc(N)nc2N)ccc1OCc1ccccc1 | 100000 nM |
| COc1cc(COc2ccc(Cc3cnc(N)nc3N)cc2)cc(OC)c1OC | > 250000 nM |
| COc1cc(Cc2cnc(N)nc2N)cc(OC)c1OC [TRIMETHOPRIM] | > 250000 nM |

Each compound was assayed on Plasmodium falciparum (assay: In vitro relative antiplasmodial activity (IC50) compared to Pyr against Plasmodium falciparum TM4/8.2 wild-type). Conditions: not given.
Type: functional

| SMILES | Relative activity |
| --- | --- |
| CCc1nc(N)nc(N)c1-c1ccc(-c2ccccc2)cc1 | 163.8 |
| CCc1nc(N)nc(N)c1-c1ccc(C)cc1 | 1.2 |

These compounds were tested against Bifunctional dihydrofolate reductase-thymidylate synthase (Plasmodium falciparum K1, UniProt P13922, S108N) (assay: Inhibition of the S108N mutant of dihydrofolate reductase (DHFR)). Conditions: not given.
Sequence of Bifunctional dihydrofolate reductase-thymidylate synthase (Plasmodium falciparum K1, UniProt P13922, S108N) (P13922 whole entry, looked up, stated change not applied): as the sequence (P13922 whole entry, looked up) above
In short: (§2)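 Assay at 25 °C: 50 mM TES pH 7.0, 75 mM β-mercaptoethanol, 1 mg/mL BSA, 100 µM H2folate and 100 µM NADPH. NADPH oxidation followed at 340 nm. Ki derived from IC50 as Ki(1+[S]/Km), assuming competitive inhibition.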

| SMILES | Ki |
| --- | --- |
| Cc1nc(N)nc(N)c1-c1ccccc1 | 25.6 nM |
| CCc1nc(N)nc(N)c1-c1ccc(-c2ccccc2)cc1 | 421 nM |
| Nc1nc(N)c(-c2cccc(Cl)c2)c(CCCc2ccccc2)n1 | 3 nM |
| Cc1nc(N)nc(N)c1-c1ccc(Cl)cc1 | 104 nM |
| Nc1ncc(-c2cccc(Cl)c2)c(N)n1 | 26.3 nM |
| CCc1nc(N)nc(N)c1-c1ccc(C)cc1 | 10.6 nM |
| Cc1nc(N)nc(N)c1-c1cccc(Cl)c1 | 3.2 nM |
| CCc1nc(N)nc(N)c1-c1ccc(Cl)cc1Cl | 1170 nM |

These compounds were tested on Plasmodium falciparum (assay: In vitro antiplasmodial activity (IC50) against Plasmodium falciparum wtTM4/8.2). Conditions: not given.
Type: functional, organism-based

| SMILES | IC50 |
| --- | --- |
| CCc1nc(N)nc(N)c1-c1ccc(Cl)cc1 [PYRIMETHAMINE] | 80 nM |
| CCOc1cc(Cc2cnc(N)nc2N)ccc1OCc1ccccc1 | 500 nM |
| CCc1nc(N)nc(N)c1-c1ccc(OCc2ccc(Cl)cc2Cl)c(OC)c1 | 3700 nM |
| COc1cc(COc2ccc(Cc3cnc(N)nc3N)cc2)cc(OC)c1OC | 700 nM |
| Cc1nc(N)nc(N)c1-c1ccccc1 | 7400 nM |
| CCc1nc(N)nc(N)c1-c1ccc(-c2ccccc2)cc1 | 13100 nM |
| Nc1nc(N)c(-c2cccc(Cl)c2)c(CCCc2ccccc2)n1 | 700 nM |
| Cc1nc(N)nc(N)c1-c1ccc(Cl)cc1 | 500 nM |
| Nc1ncc(-c2cccc(Cl)c2)c(N)n1 | 6000 nM |
| CCc1nc(N)nc(N)c1-c1ccc(C)cc1 | 100 nM |
| Cc1nc(N)nc(N)c1-c1cccc(Cl)c1 | 2400 nM |
| CCc1nc(N)nc(N)c1-c1ccc(Cl)cc1Cl | 11300 nM |
| CCCCOc1cc(Cc2cnc(N)nc2N)ccc1OCc1cc(OC)c(OC)c(OC)c1 | 440 nM |

Each compound was assayed against Bifunctional dihydrofolate reductase-thymidylate synthase (Plasmodium falciparum K1, UniProt P13922) (assay: Inhibition of the C59R+S108N mutant of dihydrofolate reductase (DHFR)). Conditions: not given.
Sequence of Bifunctional dihydrofolate reductase-thymidylate synthase (Plasmodium falciparum K1, UniProt P13922) (P13922 whole entry): as the sequence (P13922 whole entry, looked up) above
In short: as §2

| SMILES | Ki |
| --- | --- |
| Cc1nc(N)nc(N)c1-c1ccccc1 | 36.7 nM |
| CCc1nc(N)nc(N)c1-c1ccc(-c2ccccc2)cc1 | 730 nM |
| Nc1nc(N)c(-c2cccc(Cl)c2)c(CCCc2ccccc2)n1 | 4.2 nM |
| Cc1nc(N)nc(N)c1-c1ccc(Cl)cc1 | 142 nM |
| Nc1ncc(-c2cccc(Cl)c2)c(N)n1 | 31.6 nM |
| CCc1nc(N)nc(N)c1-c1ccc(C)cc1 | 14.7 nM |
| Cc1nc(N)nc(N)c1-c1cccc(Cl)c1 | 3.1 nM |
| CCc1nc(N)nc(N)c1-c1ccc(Cl)cc1Cl | 1140 nM |

Each compound was assayed on Bifunctional dihydrofolate reductase-thymidylate synthase (Plasmodium falciparum K1), P13922 [UNDEFINED MUTATION] (assay: Ratio of Inhibition of the C59R+S108N mutant of dihydrofolate reductase (DHFR) to inhibition of wild type dihydrofolate reductase.). Conditions: not given.

| SMILES | Ratio |
| --- | --- |
| Cc1nc(N)nc(N)c1-c1ccccc1 | 3.4 |
| CCc1nc(N)nc(N)c1-c1ccc(-c2ccccc2)cc1 | 3.9 |
| Nc1nc(N)c(-c2cccc(Cl)c2)c(CCCc2ccccc2)n1 | 3.5 |
| Cc1nc(N)nc(N)c1-c1ccc(Cl)cc1 | 71 |
| Nc1ncc(-c2cccc(Cl)c2)c(N)n1 | 5 |
| CCc1nc(N)nc(N)c1-c1ccc(C)cc1 | 36.8 |
| Cc1nc(N)nc(N)c1-c1cccc(Cl)c1 | 1.6 |
| CCc1nc(N)nc(N)c1-c1ccc(Cl)cc1Cl | 90.6 |

What follows are compounds tested against Bifunctional dihydrofolate reductase-thymidylate synthase (Plasmodium falciparum K1) (UniProt P13922) (assay: Inhibition of the C59R+S108N mutant of dihydrofolate reductase (DHFR) relative to Pyr.). Conditions: not given.
In short: as §1

| SMILES | Relative activity |
| --- | --- |
| CCc1nc(N)nc(N)c1-c1ccc(-c2ccccc2)cc1 | 13.5 |
| CCc1nc(N)nc(N)c1-c1ccc(C)cc1 | 0.3 |

Each compound was assayed against Bifunctional dihydrofolate reductase-thymidylate synthase (Plasmodium falciparum K1) (UniProt P13922) (assay: Inhibition of Plasmodium falciparum wild-type dihydrofolate reductase (DHFR) relative to Pyrimethamine.). Conditions: not given.

| SMILES | Relative activity |
| --- | --- |
| Cc1nc(N)nc(N)c1-c1ccccc1 | 18.2 |
| Nc1nc(N)c(-c2cccc(Cl)c2)c(CCCc2ccccc2)n1 | 2 |
| Cc1nc(N)nc(N)c1-c1ccc(Cl)cc1 | 3.3 |
| Nc1ncc(-c2cccc(Cl)c2)c(N)n1 | 10.5 |
| Cc1nc(N)nc(N)c1-c1cccc(Cl)c1 | 3.2 |
| CCc1nc(N)nc(N)c1-c1ccc(Cl)cc1Cl | 21 |

What follows are compounds tested against Bifunctional dihydrofolate reductase-thymidylate synthase (Plasmodium falciparum K1) (UniProt P13922) (assay: Inhibition of mutant C59R+S108N dihydrofolate reductase (DHFR) relative to Pyr). Conditions: not given.

| SMILES | Relative activity |
| --- | --- |
| Cc1nc(N)nc(N)c1-c1ccccc1 | 0.7 |
| Cc1nc(N)nc(N)c1-c1ccc(Cl)cc1 | 2.6 |
| CCc1nc(N)nc(N)c1-c1ccc(Cl)cc1Cl | 21.2 |

These compounds were tested against Bifunctional dihydrofolate reductase-thymidylate synthase (Plasmodium falciparum K1) (UniProt P13922) (assay: Inhibition of mutant S108N dihydrofolate reductase (DHFR) relative to Pyr). Conditions: not given.

| SMILES | Relative activity |
| --- | --- |
| Cc1nc(N)nc(N)c1-c1ccccc1 | 0.9 |
| Cc1nc(N)nc(N)c1-c1ccc(Cl)cc1 | 3.6 |
| CCc1nc(N)nc(N)c1-c1ccc(Cl)cc1Cl | 41 |

Each compound was assayed against Bifunctional dihydrofolate reductase-thymidylate synthase (Plasmodium falciparum K1) (UniProt P13922) (assay: Inhibition of the wild-type dihydrofolate reductase (DHFR) relative to Pyr.). Conditions: not given.
In short: as §1

| SMILES | Relative activity |
| --- | --- |
| CCc1nc(N)nc(N)c1-c1ccc(-c2ccccc2)cc1 | 313 |
| CCc1nc(N)nc(N)c1-c1ccc(C)cc1 | 0.7 |

Reference: ChEMBL document CHEMBL1135602 (J Med Chem, 2002)
